Experiments:
Rattus norvegicus [1] = experiment: Distribution in rat heart 2 hr after intravenous administration, injected dose/gm; type: ADME, organism-based; settings: in vivo
Procedure, shortened: (§1)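 [77Br]Bromperidol at high specific activity (50-100 µCi in 0.1 mL 0.9% NaCl, pH 3) given into the femoral vein of 300-320-g female Sprague-Dawley rats under light ether anesthesia. At each time point, groups of five were decapitated after cardiac-puncture blood sampling. Organs were dissected, blotted, weighed and gamma-counted against an injectate standard. Values are % injected dose/g, mean ± SD, n=5.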

Rattus norvegicus [2] = experiment: Distribution in rat heart 30 min after intravenous administration, injected dose/gm; type: ADME, organism-based; settings: in vivo, 0.5 h; procedure, shortened: as §1
Rattus norvegicus [3] = experiment: Distribution in rat liver 30 min after intravenous administration, injected dose/gm; type: ADME, organism-based; settings: in vivo, 0.5 h
Procedure, shortened: (§2)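 Female Sprague-Dawley rats (300-320 g) under light ether anesthesia received a single injection of [77Br]-labeled tracer (50-100 µCi in 0.1 mL 0.9% NaCl, pH 3) into the femoral vein. Groups of five were decapitated at set times after a cardiac-puncture blood sample. Organs were dissected, blotted and weighed, and counted in a NaI(Tl) well γ-counter. Values are %ID/g against an injectate standard, mean ± SD (n=5).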

Rattus norvegicus [4] = experiment: Distribution in rat liver 4 hr after intravenous administration, injected dose/gm; type: ADME, organism-based; settings: in vivo; procedure, shortened: as §2
Rattus norvegicus [5] = experiment: Distribution in rat liver 5 min after intravenous administration, injected dose/gm; type: ADME, organism-based; settings: in vivo; procedure, shortened: as §2
Rattus norvegicus [6] = experiment: Distribution in rat liver 6 hr after intravenous administration, injected dose/gm; type: ADME, organism-based; settings: in vivo; procedure, shortened: as §2
Rattus norvegicus [7] = experiment: Distribution in rat lungs 15 min after intravenous administration, injected dose/gm; type: ADME, organism-based, Lung; settings: in vivo, 0.25 h; procedure, shortened: as §2
Rattus norvegicus [8] = experiment: Distribution in rat lungs 1 hr after intravenous administration, injected dose/gm; type: ADME, organism-based, Lung; settings: in vivo; procedure, shortened: as §2
Rattus norvegicus [9] = experiment: Distribution in rat lungs 2 hr after intravenous administration, injected dose/gm; type: ADME, organism-based, Lung; settings: in vivo; procedure, shortened: as §2
Rattus norvegicus [10] = experiment: Distribution in rat lungs 30 min after intravenous administration, injected dose/gm; type: ADME, organism-based, Lung; settings: in vivo, 0.5 h; procedure, shortened: as §2
Rattus norvegicus [11] = experiment: Distribution in rat lungs 4 hr after intravenous administration, injected dose/gm; type: ADME, organism-based, Lung; settings: in vivo; procedure, shortened: as §2
Rattus norvegicus [12] = experiment: Distribution in rat lungs 5 min after intravenous administration, injected dose/gm; type: ADME, organism-based, Lung; settings: in vivo; procedure, shortened: as §2
Rattus norvegicus [13] = experiment: Distribution in rat lungs 6 hr after intravenous administration, injected dose/gm; type: ADME, organism-based, Lung; settings: in vivo; procedure, shortened: as §2
Rattus norvegicus [14] = experiment: Distribution in rat lungs 8 hr after intravenous administration, injected dose/gm; type: ADME, organism-based, Lung; settings: in vivo; procedure, shortened: as §2
Rattus norvegicus [15] = experiment: Distribution in rat muscle 15 min after intravenous administration, injected dose/gm; type: ADME, organism-based, Muscle tissue; settings: in vivo, 0.25 h; procedure, shortened: as §2
Rattus norvegicus [16] = experiment: Distribution in rat muscle 2 hr after intravenous administration, injected dose/gm; type: ADME, organism-based, Muscle tissue; settings: in vivo; procedure, shortened: as §2
Rattus norvegicus [17] = experiment: Distribution in rat skin 8 hr after intravenous administration, injected dose/gm; type: ADME, organism-based; settings: in vivo; procedure, shortened: as §2
Rattus norvegicus [18] = experiment: Distribution in rat spleen 15 min after intravenous administration, injected dose/gm; type: ADME, organism-based; settings: in vivo, 0.25 h; procedure, shortened: as §2
Rattus norvegicus [19] = experiment: Distribution in rat spleen 2 hr after intravenous administration, injected dose/gm; type: ADME, organism-based; settings: in vivo; procedure, shortened: as §2
Rattus norvegicus [20] = experiment: Distribution in rat spleen 30 min after intravenous administration, injected dose/gm; type: ADME, organism-based; settings: in vivo, 0.5 h; procedure, shortened: as §2
Rattus norvegicus [21] = experiment: Distribution in rat spleen 4 hr after intravenous administration, injected dose/gm; type: ADME, organism-based; settings: in vivo; procedure, shortened: as §2
Rattus norvegicus [22] = experiment: Distribution in rat spleen 6 hr after intravenous administration, injected dose/gm; type: ADME, organism-based; settings: in vivo; procedure, shortened: as §2
Rattus norvegicus [23] = experiment: Distribution in rat spleen 8 hr after intravenous administration, injected dose/gm; type: ADME, organism-based; settings: in vivo; procedure, shortened: as §2
Rattus norvegicus [24] = experiment: Distribution in rat uterus 15 min after intravenous administration, injected dose/gm; type: ADME, organism-based; settings: in vivo, 0.25 h; procedure, shortened: as §2
Rattus norvegicus [25] = experiment: Distribution in rat uterus 2 hr after intravenous administration, injected dose/gm; type: ADME, organism-based; settings: in vivo; procedure, shortened: as §2
Rattus norvegicus [26] = experiment: Distribution in rat uterus 30 min after intravenous administration, injected dose/gm; type: ADME, organism-based; settings: in vivo, 0.5 h; procedure, shortened: as §2
Rattus norvegicus [27] = experiment: Distribution in blood of rat 5 min after intravenous administration, injected dose/gm; type: ADME, organism-based; settings: in vivo; procedure, shortened: as §1
Rattus norvegicus [28] = experiment: Distribution in blood of rat, 15 min after intravenous administration, injected dose/gm; type: ADME, organism-based; settings: in vivo, 0.25 h; procedure, shortened: as §1
Rattus norvegicus [29] = experiment: Distribution in blood of rat, 1 hr after intravenous administration, injected dose/gm; type: ADME, organism-based; settings: in vivo; procedure, shortened: as §1
Rattus norvegicus [30] = experiment: Distribution in blood of rat, 2 hr after intravenous administration, injected dose/gm; type: ADME, organism-based; settings: in vivo; procedure, shortened: as §1
Rattus norvegicus [31] = experiment: Distribution in blood of rat, 30 min after intravenous administration, injected dose/gm; type: ADME, organism-based; settings: in vivo, 0.5 h; procedure, shortened: as §1
Rattus norvegicus [32] = experiment: Distribution in blood of rat, 4 hr after intravenous administration, injected dose/gm; type: ADME, organism-based; settings: in vivo; procedure, shortened: as §1
Rattus norvegicus [33] = experiment: Distribution in blood of rat, 6 hr after intravenous administration, injected dose/gm; type: ADME, organism-based; settings: in vivo; procedure, shortened: as §1
Rattus norvegicus [34] = experiment: Distribution in rat kidney, 8 hr after intravenous administration, injected dose/gm; type: ADME, organism-based; settings: in vivo; procedure, shortened: as §1
Rattus norvegicus [35] = experiment: Distribution in rat uterus 4 hr after intravenous administration, injected dose/gm; type: ADME, organism-based; settings: in vivo; procedure, shortened: as §2
Rattus norvegicus [36] = experiment: Distribution in rat uterus 5 min after intravenous administration, injected dose/gm; type: ADME, organism-based; settings: in vivo; procedure, shortened: as §2
Rattus norvegicus [37] = experiment: Distribution in rat uterus 6 hr after intravenous administration, injected dose/gm; type: ADME, organism-based; settings: in vivo; procedure, shortened: as §2
Rattus norvegicus [38] = experiment: Distribution in rat uterus 8 hr after intravenous administration, injected dose/gm; type: ADME, organism-based; settings: in vivo; procedure, shortened: as §2
Rattus norvegicus [39] = experiment: Distribution in rat skin 15 min after intravenous administration, injected dose/gm; type: ADME, organism-based; settings: in vivo, 0.25 h; procedure, shortened: as §2
Rattus norvegicus [40] = experiment: Distribution in rat skin 1 hr after intravenous administration, injected dose/gm; type: ADME, organism-based; settings: in vivo; procedure, shortened: as §2
Rattus norvegicus [41] = experiment: Distribution in rat skin 2 hr after intravenous administration, injected dose/gm; type: ADME, organism-based; settings: in vivo; procedure, shortened: as §2
Rattus norvegicus [42] = experiment: Distribution in rat skin 30 min after intravenous administration, injected dose/gm; type: ADME, organism-based; settings: in vivo, 0.5 h; procedure, shortened: as §2
Rattus norvegicus [43] = experiment: Distribution in rat skin 4 hr after intravenous administration, injected dose/gm; type: ADME, organism-based; settings: in vivo; procedure, shortened: as §2
Rattus norvegicus [44] = experiment: Distribution in rat skin 5 min after intravenous administration, injected dose/gm; type: ADME, organism-based; settings: in vivo; procedure, shortened: as §2
Rattus norvegicus [45] = experiment: Distribution in rat skin 6 hr after intravenous administration, injected dose/gm; type: ADME, organism-based; settings: in vivo; procedure, shortened: as §2
Rattus norvegicus [46] = experiment: Distribution in rat liver 2 hr after intravenous administration, injected dose/gm; type: ADME, organism-based; settings: in vivo; procedure, shortened: as §1
Rattus norvegicus [47] = experiment: Distribution in rat muscle 1 hr after intravenous administration, injected dose/gm; type: ADME, organism-based, Muscle tissue; settings: in vivo; procedure, shortened: as §2
Rattus norvegicus [48] = experiment: Distribution in rat spleen 5 min after intravenous administration, injected dose/gm; type: ADME, organism-based; settings: in vivo; procedure, shortened: as §2
Rattus norvegicus [49] = experiment: Distribution in rat intestine 4 hr after intravenous administration, injected dose/gm; type: ADME, organism-based; settings: in vivo; procedure, shortened: as §1
Rattus norvegicus [50] = experiment: Distribution in rat fat 4 hr after intravenous administration, injected dose/gm; type: ADME, organism-based, Adipose tissue; settings: in vivo; procedure, shortened: as §1

- Distribution (Rattus norvegicus [1]): 0.46%
- Distribution (Rattus norvegicus [2]): 1.07%
- Distribution (Rattus norvegicus [3]): 2.5%
- Distribution (Rattus norvegicus [4]): 4.08%
- Distribution (Rattus norvegicus [5]): 1.03%
- Distribution (Rattus norvegicus [6]): 4.16%
- Distribution (Rattus norvegicus [7]): 6.29%
- Distribution (Rattus norvegicus [8]): 4.19%
- Distribution (Rattus norvegicus [9]): 2.1%
- Distribution (Rattus norvegicus [10]): 5.8%
- Distribution (Rattus norvegicus [11]): 1.59%
- Distribution (Rattus norvegicus [12]): 13.6%
- Distribution (Rattus norvegicus [13]): 1.24%
- Distribution (Rattus norvegicus [14]): 1.14%
- Distribution (Rattus norvegicus [15]): 0.32%
- Distribution (Rattus norvegicus [16]): 0.15%
- Distribution (Rattus norvegicus [17]): 0.14%
- Distribution (Rattus norvegicus [18]): 3.29%
- Distribution (Rattus norvegicus [19]): 2.69%
- Distribution (Rattus norvegicus [20]): 4.43%
- Distribution (Rattus norvegicus [21]): 1.92%
- Distribution (Rattus norvegicus [22]): 1.76%
- Distribution (Rattus norvegicus [23]): 1.86%
- Distribution (Rattus norvegicus [24]): 2.24%
- Distribution (Rattus norvegicus [25]): 1.07%
- Distribution (Rattus norvegicus [26]): 3%
- Distribution (Rattus norvegicus [27]): 0.12%
- Distribution (Rattus norvegicus [28]): 0.11%
- Distribution (Rattus norvegicus [29]): 0.06%
- Distribution (Rattus norvegicus [30]): 0.05%
- Distribution (Rattus norvegicus [31]): 0.08%
- Distribution (Rattus norvegicus [32]): 0.06%
- Distribution (Rattus norvegicus [33]): 0.03%
- Distribution (Rattus norvegicus [34]): 1.77%
- Distribution (Rattus norvegicus [35]): 1.07%
- Distribution (Rattus norvegicus [36]): 1.91%
- Distribution (Rattus norvegicus [37]): 1.2%
- Distribution (Rattus norvegicus [38]): 1.15%
- Distribution (Rattus norvegicus [39]): 0.19%
- Distribution (Rattus norvegicus [40]): 0.2%
- Distribution (Rattus norvegicus [41]): 0.17%
- Distribution (Rattus norvegicus [42]): 0.2%
- Distribution (Rattus norvegicus [43]): 0.14%
- Distribution (Rattus norvegicus [44]): 0.15%
- Distribution (Rattus norvegicus [45]): 0.14%
- Distribution (Rattus norvegicus [46]): 3.16%
- Distribution (Rattus norvegicus [47]): 0.18%
- Distribution (Rattus norvegicus [48]): 3.02%
- Distribution (Rattus norvegicus [49]): 0.76%
- Distribution (Rattus norvegicus [50]): 0.15%
Compound: O=C(CCCN1CCC(O)(c2ccc(Br)cc2)CC1)c1ccc(F)cc1 [BROMPERIDOL]
